ChEMBL document CHEMBL5376013, “Design, synthesis and biological evaluation of novel morpholinopyrimidine-5-carbonitrile derivatives as dual PI3K/mTOR inhibitors” (RSC Med Chem, 2024)

Columns and labels:
Type in all cases: functional
Settings in all cases: read-out: GI
CCRF-CEM = assay: Antitumor activity against human CCRF-CEM cells assessed as growth inhibition at 10 uM relative to control
How it was run: (§1)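 After drug addition, plates were incubated 48 h at 37 °C under 5% CO2. Adherent cells were fixed with cold TCA (10% final, 60 min, 4 °C) and suspension cells with 16% final TCA. Staining used 0.4% SRB in 1% acetic acid, solubilized in 10 mM trizma, read at A515. Percent growth was calculated from time-zero, control and treated absorbances.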

HL-60 = assay: Antitumor activity against human HL-60 cells assessed as growth inhibition at 10 uM relative to control; how it was run: as §1
K562 = assay: Antitumor activity against human K562 cells assessed as growth inhibition at 10 uM relative to control; how it was run: as §1
MOLT-4 = assay: Antitumor activity against human MOLT-4 cells assessed as growth inhibition at 10 uM relative to control; how it was run: as §1
SR = assay: Antitumor activity against human SR cells assessed as growth inhibition at 10 uM relative to control
How it was run: (§2)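 Drug exposure 48 h at 37 °C, 5% CO2. Adherent cells fixed with cold TCA (10% final), suspension cells with TCA (16% final). Stained with 0.4% SRB in 1% acetic acid, dissolved in 10 mM Tris, A515. Growth relative to time-zero and untreated control.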

A549 = assay: Antitumor activity against human A549 cells assessed as growth inhibition at 10 uM relative to control; how it was run: as §1
EKVX = assay: Antitumor activity against human EKVX cells assessed as growth inhibition at 10 uM relative to control; how it was run: as §1
NCI-H226 = assay: Antitumor activity against human NCI-H226 cells assessed as growth inhibition at 10 uM relative to control; how it was run: as §1
NCI-H23 = assay: Antitumor activity against human NCI-H23 cells assessed as growth inhibition at 10 uM relative to control; how it was run: as §1
NCI-H322M = assay: Antitumor activity against human NCI-H322M cells assessed as growth inhibition at 10 uM relative to control; how it was run: as §1
NCI-H460 = assay: Antitumor activity against human NCI-H460 cells assessed as growth inhibition at 10 uM relative to control; how it was run: as §1
NCI-H522 = assay: Antitumor activity against human NCI-H522 cells assessed as growth inhibition at 10 uM relative to control; how it was run: as §1
COLO 205 = assay: Antitumor activity against human COLO 205 cells assessed as growth inhibition at 10 uM relative to control; how it was run: as §1
HCC 2998 = assay: Antitumor activity against human HCC 2998 cells assessed as growth inhibition at 10 uM relative to control; how it was run: as §1
HCT-15 = assay: Antitumor activity against human HCT-15 cells assessed as growth inhibition at 10 uM relative to control; how it was run: as §1
HT-29 = assay: Antitumor activity against human HT-29 cells assessed as growth inhibition at 10 uM relative to control; how it was run: as §1
SF-268 = assay: Antitumor activity against human SF-268 cells assessed as growth inhibition at 10 uM relative to control; how it was run: as §1
SF-539 = assay: Antitumor activity against human SF-539 cells assessed as growth inhibition at 10 uM relative to control; how it was run: as §1
SNB-19 = assay: Antitumor activity against human SNB-19 cells assessed as growth inhibition at 10 uM relative to control; how it was run: as §2
U-251 = assay: Antitumor activity against human U-251 cells assessed as growth inhibition at 10 uM relative to control; how it was run: as §2
LOX IMVI = assay: Antitumor activity against human LOX IMVI cells assessed as growth inhibition at 10 uM relative to control; how it was run: as §1
MDA-MB-435 = assay: Antitumor activity against human MDA-MB-435 cells assessed as growth inhibition at 10 uM relative to control; how it was run: as §1
SK-MEL-2 = assay: Antitumor activity against human SK-MEL-2 cells assessed as growth inhibition at 10 uM relative to control; how it was run: as §1
SK-MEL-28 = assay: Antitumor activity against human SK-MEL-28 cells assessed as growth inhibition at 10 uM relative to control; how it was run: as §2
SK-MEL-5 = assay: Antitumor activity against human SK-MEL-5 cells assessed as growth inhibition at 10 uM relative to control; how it was run: as §2
UACC-62 = assay: Antitumor activity against human UACC-62 cells assessed as growth inhibition at 10 uM relative to control; how it was run: as §2
IGROV-1 = assay: Antitumor activity against human IGROV-1 cells assessed as growth inhibition at 10 uM relative to control; how it was run: as §1
OVCAR-5 = assay: Antitumor activity against human OVCAR-5 cells assessed as growth inhibition at 10 uM relative to control; how it was run: as §1
OVCAR-8 = assay: Antitumor activity against human OVCAR-8 cells assessed as growth inhibition at 10 uM relative to control; how it was run: as §1
NCI/ADR-RES = assay: Antitumor activity against human NCI-ADR-RES cells assessed as growth inhibition at 10 uM relative to control; how it was run: as §1
SK-OV-3 = assay: Antitumor activity against human SK-OV-3 cells assessed as growth inhibition at 10 uM relative to control; how it was run: as §2
786-0 = assay: Antitumor activity against human 786-0 cells assessed as growth inhibition at 10 uM relative to control; how it was run: as §1
A498 = assay: Antitumor activity against human A498 cells assessed as growth inhibition at 10 uM relative to control; how it was run: as §1
ACHN = assay: Antitumor activity against human ACHN cells assessed as growth inhibition at 10 uM relative to control; how it was run: as §1
CAKI-1 = assay: Antitumor activity against human CAKI-1 cells assessed as growth inhibition at 10 uM relative to control; how it was run: as §1
RXF 393 = assay: Antitumor activity against human RXF 393 cells assessed as growth inhibition at 10 uM relative to control; how it was run: as §1
SN12C = assay: Antitumor activity against human SN12C cells assessed as growth inhibition at 10 uM relative to control; how it was run: as §2
TK-10 = assay: Antitumor activity against human TK-10 cells assessed as growth inhibition at 10 uM relative to control; how it was run: as §2
UO-31 = assay: Antitumor activity against human UO-31 cells assessed as growth inhibition at 10 uM relative to control; how it was run: as §2
PC-3 = assay: Antitumor activity against human PC-3 cells assessed as growth inhibition at 10 uM relative to control; how it was run: as §1
DU-145 = assay: Antitumor activity against human DU-145 cells assessed as growth inhibition at 10 uM relative to control; how it was run: as §1
MCF7 = assay: Antitumor activity against human MCF7 cells assessed as growth inhibition at 10 uM relative to control; how it was run: as §1
MDA-MB-231 = assay: Antitumor activity against human MDA-MB-231 cells assessed as growth inhibition at 10 uM relative to control; how it was run: as §1
Hs-578T = assay: Antitumor activity against human Hs-578T cells assessed as growth inhibition at 10 uM relative to control; how it was run: as §1
BT-549 = assay: Antitumor activity against human BT-549 cells assessed as growth inhibition at 10 uM relative to control; how it was run: as §1
T47D = assay: Antitumor activity against human T47D cells assessed as growth inhibition at 10 uM relative to control; how it was run: as §2

N#Cc1c(-c2ccc(Cl)cc2)nc(N/N=C/c2cccc(Br)c2)nc1N1CCOCC1
inhibition of growth at 10 µM (CCRF-CEM): 49.7%
inhibition of growth at 10 µM (HL-60): 59.4%
inhibition of growth at 10 µM (K562): 87.4%
inhibition of growth at 10 µM (MOLT-4): 63.9%
inhibition of growth at 10 µM (SR): < 1%
inhibition of growth at 10 µM (A549): 19.6%
inhibition of growth at 10 µM (EKVX): 31.2%
inhibition of growth at 10 µM (NCI-H226): 28.8%
inhibition of growth at 10 µM (NCI-H23): < 1%
inhibition of growth at 10 µM (NCI-H322M): < 1%
inhibition of growth at 10 µM (NCI-H460): 13.1%
inhibition of growth at 10 µM (NCI-H522): < 1%
inhibition of growth at 10 µM (COLO 205): 56%
inhibition of growth at 10 µM (HCC 2998): < 1%
inhibition of growth at 10 µM (HCT-15): 91.6%
inhibition of growth at 10 µM (HT-29): 71%
inhibition of growth at 10 µM (SF-268): 10.8%
inhibition of growth at 10 µM (SF-539): 21.2%
inhibition of growth at 10 µM (SNB-19): < 1%
inhibition of growth at 10 µM (U-251): 38.4%
inhibition of growth at 10 µM (LOX IMVI): 20.2%
inhibition of growth at 10 µM (MDA-MB-435): < 1%
inhibition of growth at 10 µM (SK-MEL-2): < 1%
inhibition of growth at 10 µM (SK-MEL-28): < 1%
inhibition of growth at 10 µM (SK-MEL-5): 14.4%
inhibition of growth at 10 µM (UACC-62): < 1%
inhibition of growth at 10 µM (IGROV-1): 16.4%
inhibition of growth at 10 µM (OVCAR-5): 17.9%
inhibition of growth at 10 µM (OVCAR-8): < 1%
inhibition of growth at 10 µM (NCI/ADR-RES): < 1%
inhibition of growth at 10 µM (SK-OV-3): < 1%
inhibition of growth at 10 µM (786-0): 38.2%
inhibition of growth at 10 µM (A498): < 1%
inhibition of growth at 10 µM (ACHN): 28.5%
inhibition of growth at 10 µM (CAKI-1): 1%
inhibition of growth at 10 µM (RXF 393): < 1%
inhibition of growth at 10 µM (SN12C): < 1%
inhibition of growth at 10 µM (TK-10): < 1%
inhibition of growth at 10 µM (UO-31): 48.8%
inhibition of growth at 10 µM (PC-3): 38.8%
inhibition of growth at 10 µM (DU-145): 40.4%
inhibition of growth at 10 µM (MCF7): < 27.5%
inhibition of growth at 10 µM (MDA-MB-231): < 1%
inhibition of growth at 10 µM (Hs-578T): 17.9%
inhibition of growth at 10 µM (BT-549): < 1%
inhibition of growth at 10 µM (T47D): 32.5%

N#Cc1c(-c2ccc(Cl)cc2)nc(N/N=C/c2cccc(O)c2)nc1N1CCOCC1
inhibition of growth at 10 µM (CCRF-CEM): 63.8%
inhibition of growth at 10 µM (HL-60): 33.4%
inhibition of growth at 10 µM (K562): 54.9%
inhibition of growth at 10 µM (MOLT-4): 60.2%
inhibition of growth at 10 µM (SR): 95.3%
inhibition of growth at 10 µM (A549): 27.3%
inhibition of growth at 10 µM (EKVX): 33.4%
inhibition of growth at 10 µM (NCI-H226): 36.7%
inhibition of growth at 10 µM (NCI-H23): < 1%
inhibition of growth at 10 µM (NCI-H322M): 13.7%
inhibition of growth at 10 µM (NCI-H460): 22.1%
inhibition of growth at 10 µM (NCI-H522): 25.2%
inhibition of growth at 10 µM (COLO 205): 14.8%
inhibition of growth at 10 µM (HCC 2998): < 1%
inhibition of growth at 10 µM (HCT-15): 55.3%
inhibition of growth at 10 µM (HT-29): 30.2%
inhibition of growth at 10 µM (SF-268): 18.1%
inhibition of growth at 10 µM (SF-539): 32.2%
inhibition of growth at 10 µM (SNB-19): 13.1%
inhibition of growth at 10 µM (U-251): 14.2%
inhibition of growth at 10 µM (LOX IMVI): 38.2%
inhibition of growth at 10 µM (MDA-MB-435): 13%
inhibition of growth at 10 µM (SK-MEL-2): < 1%
inhibition of growth at 10 µM (SK-MEL-28): 22.9%
inhibition of growth at 10 µM (SK-MEL-5): 23.5%
inhibition of growth at 10 µM (UACC-62): < 1%
inhibition of growth at 10 µM (IGROV-1): 35.1%
inhibition of growth at 10 µM (OVCAR-5): < 1%
inhibition of growth at 10 µM (OVCAR-8): 34.6%
inhibition of growth at 10 µM (NCI/ADR-RES): 35.1%
inhibition of growth at 10 µM (SK-OV-3): < 1%
inhibition of growth at 10 µM (786-0): 35.7%
inhibition of growth at 10 µM (A498): 24.9%
inhibition of growth at 10 µM (ACHN): 39.1%
inhibition of growth at 10 µM (CAKI-1): 29.9%
inhibition of growth at 10 µM (RXF 393): < 1%
inhibition of growth at 10 µM (SN12C): 21.7%
inhibition of growth at 10 µM (TK-10): 21%
inhibition of growth at 10 µM (UO-31): 64.3%
inhibition of growth at 10 µM (PC-3): 36.2%
inhibition of growth at 10 µM (DU-145): 36.6%
inhibition of growth at 10 µM (MCF7): < 39.9%
inhibition of growth at 10 µM (MDA-MB-231): < 1%
inhibition of growth at 10 µM (Hs-578T): 10.6%
inhibition of growth at 10 µM (BT-549): 26.9%
inhibition of growth at 10 µM (T47D): 35.4%
